Experimental data from ChEMBL document CHEMBL2069213, “Synthesis and evaluation of small libraries of triazolylmethoxy chalcones, flavanones and 2-aminopyrimidines as inhibitors of mycobacterial FAS-II and PknG” (Bioorg Med Chem, 2012).
Active and inactive are the calls of the source. The rule behind the calls is not given here.

Tests used:
[1] = Toxicity against macrophages incubated for 48 hrs by resazurin dye reduction assay; assay type: cell-based, Macrophage
Procedure, shortened: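 Macrophages from subconfluent monolayers seeded ~1 × 10^6 cells/well in RPMI-1640; compounds 100 to 12.5 µM, 48 h at 37 °C, 5% CO2; resazurin added for 4 h, fluorescence 535/590 nm read against untreated wells as % viability; CC50 taken from viability-versus-concentration plot; triplicates.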

Mycolicibacterium aurum [2] = experiment: Inhibition of FAS2 in recombinant Mycobacterium aurum expressing hsp60 promoter in fusion Escherichia coli lacZ gene assessed as increase in beta-galactosidase activity at 50 uM incubated for 12 hrs by lacZ reporter gene assay
Mycolicibacterium aurum [3] = experiment: Growth inhibition of Mycobacterium aurum expressing Mycobacterium tuberculosis H37Rv kas operon in fusion Escherichia coli lacZ gene at 50 uM incubated for 12 hrs; assay type: functional; settings: read-out: GI
Mycolicibacterium aurum [4] = experiment: Inhibition of FAS2 in recombinant Mycobacterium aurum expressing hsp60 promoter in fusion Escherichia coli lacZ gene assessed as increase in beta-galactosidase activity at 100 uM incubated for 12 hrs by lacZ reporter gene assay
Mycolicibacterium aurum [5] = experiment: Growth inhibition of Mycobacterium aurum expressing Mycobacterium tuberculosis H37Rv kas operon in fusion Escherichia coli lacZ gene at 100 uM incubated for 12 hrs; assay type: functional; settings: read-out: GI
Mycolicibacterium aurum [6] = experiment: Inhibition of FAS2 in recombinant Mycobacterium aurum expressing Mycobacterium tuberculosis H37Rv kas operon in fusion Escherichia coli lacZ gene assessed as increase in beta-galactosidase activity at 50 uM incubated for 12 hrs by lacZ reporter gene assay
Procedure, shortened: (§1)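 Cells washed, sonicated in PBS pH 7.2; equal Bradford-quantified protein incubated with ONPG (4 mg/ml) 30 min at 37 °C, stopped with Na2CO3, read at 410 nm. Triplicates, experiment repeated twice; isoniazid positive control.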

Mycolicibacterium aurum [7] = experiment: Inhibition of FAS2 in recombinant Mycobacterium aurum expressing Mycobacterium tuberculosis H37Rv kas operon in fusion Escherichia coli lacZ gene assessed as increase in beta-galactosidase activity at 100 uM incubated for 12 hrs by lacZ reporter gene assay; procedure, shortened: as §1
[8] = molecular target: Serine/threonine-protein kinase PknG (Mycobacterium tuberculosis) (UniProt P9WI73); experiment: Inhibition of Mycobacterium tuberculosis recombinant PKnG expressed in Escherichia coli BL21 (DE3) cells using myelin basic protein substrate at 100 uM by luciferase activity based ADP-Glo-luminescent kinase assay
Procedure, shortened: (§2)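 6-His-PknG from M. tuberculosis genomic DNA cloned into pTriEx4, expressed in E. coli with 0.8 mM IPTG 4 h at 37 °C, purified by Ni2+-NTA then size exclusion. Compounds dissolved in DMSO; assayed with myelin basic protein substrate; ADP formed measured by ADP-Glo luminescence; AX20017 positive control; dose-response series.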

[9] = molecular target: Serine/threonine-protein kinase PknG (Mycobacterium tuberculosis) (UniProt P9WI73); experiment: Inhibition of Mycobacterium tuberculosis recombinant PKnG expressed in Escherichia coli BL21 (DE3) cells using myelin basic protein substrate at 12.5 uM by luciferase activity based ADP-Glo-luminescent kinase assay; procedure, shortened: as §2
[10] = molecular target: Serine/threonine-protein kinase PknG (Mycobacterium tuberculosis) (UniProt P9WI73); experiment: Inhibition of Mycobacterium tuberculosis recombinant PKnG expressed in Escherichia coli BL21 (DE3) cells using myelin basic protein substrate at 6.25 uM by luciferase activity based ADP-Glo-luminescent kinase assay; procedure, shortened: as §2
[11] = molecular target: Serine/threonine-protein kinase PknG (Mycobacterium tuberculosis) (UniProt P9WI73); experiment: Inhibition of Mycobacterium tuberculosis recombinant PKnG expressed in Escherichia coli BL21 (DE3) cells using myelin basic protein substrate at 3.125 uM by luciferase activity based ADP-Glo-luminescent kinase assay; procedure, shortened: as §2
[12] = molecular target: Serine/threonine-protein kinase PknG (Mycobacterium tuberculosis) (UniProt P9WI73); experiment: Inhibition of Mycobacterium tuberculosis recombinant PKnG expressed in Escherichia coli BL21 (DE3) cells using myelin basic protein substrate at 50 uM by luciferase activity based ADP-Glo-luminescent kinase assay; procedure, shortened: as §2
[13] = molecular target: Serine/threonine-protein kinase PknG (Mycobacterium tuberculosis) (UniProt P9WI73); experiment: Inhibition of Mycobacterium tuberculosis recombinant PKnG expressed in Escherichia coli BL21 (DE3) cells using myelin basic protein substrate at 25 uM by luciferase activity based ADP-Glo-luminescent kinase assay; procedure, shortened: as §2

Serine/threonine-protein kinase PknG (Mycobacterium tuberculosis), sequence (P9WI73 whole entry): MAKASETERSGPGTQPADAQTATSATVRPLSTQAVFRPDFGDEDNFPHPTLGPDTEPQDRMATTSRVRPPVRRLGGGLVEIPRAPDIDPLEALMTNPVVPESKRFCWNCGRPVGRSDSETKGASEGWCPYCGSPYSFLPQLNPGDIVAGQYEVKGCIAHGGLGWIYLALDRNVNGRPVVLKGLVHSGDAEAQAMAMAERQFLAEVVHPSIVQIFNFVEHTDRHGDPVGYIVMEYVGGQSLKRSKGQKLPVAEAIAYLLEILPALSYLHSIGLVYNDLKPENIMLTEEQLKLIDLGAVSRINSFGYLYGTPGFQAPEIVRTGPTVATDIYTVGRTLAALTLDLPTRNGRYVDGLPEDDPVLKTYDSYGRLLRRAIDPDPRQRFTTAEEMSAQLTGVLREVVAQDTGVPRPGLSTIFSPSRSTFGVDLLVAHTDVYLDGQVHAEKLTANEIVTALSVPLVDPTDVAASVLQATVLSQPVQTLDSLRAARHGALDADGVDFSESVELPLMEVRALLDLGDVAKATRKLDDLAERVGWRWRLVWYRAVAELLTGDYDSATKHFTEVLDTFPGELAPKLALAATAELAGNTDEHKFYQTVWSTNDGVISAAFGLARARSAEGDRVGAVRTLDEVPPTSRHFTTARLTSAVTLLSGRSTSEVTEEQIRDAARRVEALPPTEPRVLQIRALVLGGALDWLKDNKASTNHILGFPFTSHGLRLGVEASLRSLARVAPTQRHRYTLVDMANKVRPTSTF

SMILES | inhibition of growth at 50 µM (Mycolicibacterium aurum [3]) [%] | inhibition of growth at 100 µM (Mycolicibacterium aurum [5]) [%] | inhibition [8] [%] | also measured
O=C(/C=C/c1ccccc1)c1ccc(OCc2cn(Cc3ccc(Br)cc3)nn2)cc1O | 53.8 | 85.3 |  | CC50 at 48 h [1]: 71.7 µM; inhibition (Mycolicibacterium aurum [2]): inactive; inhibition (Mycolicibacterium aurum [4]): inactive; inhibition (Mycolicibacterium aurum [6]): Active; inhibition (Mycolicibacterium aurum [7]): Active
C#CCOc1ccc(/C=C/C(=O)c2ccc(OCc3cn(Cc4ccccc4)nn3)cc2O)cc1 | 0 | 22 |  | 
CCCCCCn1cc(COc2ccc(-c3cc(-c4ccc(OC)cc4)nc(N)n3)c(O)c2)nn1 |  |  | 4 | 
CC(C)c1ccc(-c2cc(-c3ccc(OCc4cn(Cc5ccc(Br)cc5)nn4)cc3O)nc(N)n2)cc1 |  |  | 5 | 
O=C1CC(c2ccc(Br)cc2)Oc2cc(OCc3cn(Cc4ccc(Br)cc4)nn3)ccc21 (stereo unspecified) | 50 | 70.6 |  | CC50 at 48 h [1]: 87.5 µM; inhibition (Mycolicibacterium aurum [6]): inactive; inhibition (Mycolicibacterium aurum [7]): inactive
CC(=O)c1ccc(OCc2cn(Cc3ccc(Br)cc3)nn2)cc1O | 70.4 | 73.7 |  | inhibition (Mycolicibacterium aurum [6]): inactive; inhibition (Mycolicibacterium aurum [7]): inactive
CC(C)c1ccc(C2CC(=O)c3ccc(OCc4cn(Cc5ccc(Br)cc5)nn4)cc3O2)cc1 (stereo unspecified) | 31 | 72.5 |  | 
CC(C)c1ccc(-c2cc(-c3ccc(OCc4cn(Cc5ccccc5)nn4)cc3O)nc(N)n2)cc1 |  |  | 28 | CC50 at 48 h [1]: > 100 µM; inhibition [9]: 0%; inhibition [10]: 0%; inhibition [11]: 0%; inhibition [12]: 16%; inhibition [13]: 0%
C#CCOc1ccc(/C=C/C(=O)c2ccc(OCc3cn(CCCCCC)nn3)cc2O)cc1 | 39.6 | 56 |  | 
Nc1nc(-c2ccc(Cl)cc2)cc(-c2ccc(OCc3cn(Cc4ccccc4)nn3)cc2O)n1 |  |  | 53 | CC50 at 48 h [1]: 66.6 µM; inhibition [9]: 5%; inhibition [10]: 5%; inhibition [11]: 4%; inhibition [13]: 19%
CC(=O)c1ccc(OCc2cn(Cc3ccccc3)nn2)cc1O | 23.7 | 75.9 |  | inhibition (Mycolicibacterium aurum [6]): inactive; inhibition (Mycolicibacterium aurum [7]): inactive
O=C1CC(c2ccc(Cl)cc2)Oc2cc(OCc3cn(Cc4ccccc4)nn3)ccc21 (stereo unspecified) | 46.9 | 79.8 |  | 
CCCCCCn1cc(COc2ccc(C(=O)/C=C/c3ccc(Cl)cc3)c(O)c2)nn1 | 6.1 | 59 |  | 
Nc1nc(-c2ccccc2)cc(-c2ccc(OCc3cn(Cc4ccc(Br)cc4)nn3)cc2O)n1 |  |  | 41 | CC50 at 48 h [1]: > 100 µM; inhibition [9]: 0%; inhibition [12]: 17%; inhibition [13]: 9%
Nc1nc(-c2ccc(Br)cc2)cc(-c2ccc(OCc3cn(Cc4ccc(Br)cc4)nn3)cc2O)n1 |  |  | 19 | inhibition [9]: 0%; inhibition [10]: 0%; inhibition [11]: 5%; inhibition [12]: 0%; inhibition [13]: 0%
CCCCCCn1cc(COc2ccc3c(c2)OC(c2ccccc2)CC3=O)nn1 (stereo unspecified) | 19 | 70.2 |  | 
CC(C)c1ccc(/C=C/C(=O)c2ccc(OCc3cn(Cc4ccccc4)nn3)cc2O)cc1 | 0 | 12.7 |  | 
O=C1CC(c2ccccc2)Oc2cc(OCc3cn(Cc4ccc(Br)cc4)nn3)ccc21 (stereo unspecified) | 15.8 | 66.1 |  | 
C#CCOc1ccc(-c2cc(-c3ccc(OCc4cn(CCCCCC)nn4)cc3O)nc(N)n2)cc1 |  |  | 17 | 
O=C(/C=C/c1cccc2ccccc12)c1ccc(OCc2cn(Cc3ccc(Br)cc3)nn2)cc1O | 0 | 63.2 |  | 
Nc1nc(-c2ccc(OCc3cn(Cc4ccc(Br)cc4)nn3)cc2O)cc(-c2cccc3ccccc23)n1 |  |  | 34 | CC50 at 48 h [1]: > 100 µM; inhibition [9]: 0%; inhibition [10]: 2%; inhibition [11]: 0%; inhibition [12]: 3%; inhibition [13]: 0%
CCCCCCn1cc(COc2ccc(-c3cc(-c4ccc(Cl)cc4)nc(N)n3)c(O)c2)nn1 |  |  | 43 | CC50 at 48 h [1]: 30.3 µM; inhibition [10]: 0%; inhibition [11]: 0%; inhibition [12]: 0%; inhibition [13]: 0%
NC(=O)C1=C(NC(=O)C2CC2)CC2=C1CCCC2 |  |  |  | inhibition [9]: 12%; inhibition [12]: 24%; inhibition [13]: 22%

SMILES | inhibition of growth at 50 µM (Mycolicibacterium aurum [3]) [%] | inhibition of growth at 100 µM (Mycolicibacterium aurum [5]) [%] | inhibition [8] [%] | also measured
CCCCCCn1cc(COc2ccc(C(=O)/C=C/c3ccc(OC)cc3)c(O)c2)nn1 | 6.2 | 44.7 |  | 
O=C(/C=C/c1cccc2ccccc12)c1ccc(OCc2cn(Cc3ccccc3)nn2)cc1O | 2.6 | 51.6 |  | 
CCCCCCn1cc(COc2ccc(C(=O)/C=C/c3ccccc3)c(O)c2)nn1 | 16.8 | 57.7 |  | 
CC(C)c1ccc(/C=C/C(=O)c2ccc(OCc3cn(Cc4ccc(Br)cc4)nn3)cc2O)cc1 | 0 | 17.8 |  | 
COc1ccc(-c2cc(-c3ccc(OCc4cn(Cc5ccccc5)nn4)cc3O)nc(N)n2)cc1 |  |  | 43 | CC50 at 48 h [1]: 42.7 µM; inhibition [9]: 10%; inhibition [10]: 0%; inhibition [11]: 6%; inhibition [12]: 43%; inhibition [13]: 9%
CCCCCCn1cc(COc2ccc(C(=O)/C=C/c3cccc4ccccc34)c(O)c2)nn1 | 5.5 | 18.8 |  | 
C#CCOc1ccc(C(C)=O)c(O)c1 | 2 | 35.6 |  | 
O=C(/C=C/c1c(F)cccc1Cl)c1ccc(OCc2cn(Cc3ccccc3)nn2)cc1O | 17.6 | 74.5 |  | 
CCCCCCn1cc(COc2ccc(-c3cc(-c4c(F)cccc4Cl)nc(N)n3)c(O)c2)nn1 |  |  | 11 | 
CCCCCCn1cc(COc2ccc(C(=O)/C=C/c3ccc(Br)cc3)c(O)c2)nn1 | 69.6 | 76.5 |  | CC50 at 48 h [1]: > 100 µM; inhibition (Mycolicibacterium aurum [6]): inactive; inhibition (Mycolicibacterium aurum [7]): inactive
Nc1nc(-c2ccccc2)cc(-c2ccc(OCc3cn(Cc4ccccc4)nn3)cc2O)n1 |  |  | 29 | CC50 at 48 h [1]: 76.5 µM; inhibition [9]: 18%; inhibition [10]: 4%; inhibition [11]: 5%; inhibition [12]: 37%; inhibition [13]: 14%
Nc1nc(-c2ccc(OCc3cn(Cc4ccccc4)nn3)cc2O)cc(-c2c(F)cccc2Cl)n1 |  |  | 12 | 
CCCCCCn1cc(COc2ccc(-c3cc(-c4ccc(C(C)C)cc4)nc(N)n3)c(O)c2)nn1 |  |  | 5 | 
CCCCCCn1cc(COc2ccc3c(c2)OC(c2ccc(C(C)C)cc2)CC3=O)nn1 (stereo unspecified) | 34.1 | 56.4 |  | 
O=C(/C=C/c1ccc(Br)cc1)c1ccc(OCc2cn(Cc3ccc(Br)cc3)nn2)cc1O | 11.6 | 28 |  | 
COc1ccc(/C=C/C(=O)c2ccc(OCc3cn(Cc4ccccc4)nn3)cc2O)cc1 | 25.5 | 68.7 |  | 
CCCCCCn1cc(COc2ccc(C(=O)/C=C/c3ccc(C(C)C)cc3)c(O)c2)nn1 | 0 | 31.4 |  | 
CCCCCCn1cc(COc2ccc(C(C)=O)c(O)c2)nn1 | 93.1 | 91.8 |  | inhibition (Mycolicibacterium aurum [6]): inactive; inhibition (Mycolicibacterium aurum [7]): inactive
O=C1CC(c2ccccc2)Oc2cc(OCc3cn(Cc4ccccc4)nn3)ccc21 (stereo unspecified) | 27 | 74.8 |  | 
CCCCCCn1cc(COc2ccc(-c3cc(-c4cccc5ccccc45)nc(N)n3)c(O)c2)nn1 |  |  | 11 | 
O=C(/C=C/c1ccc(Cl)cc1)c1ccc(OCc2cn(Cc3ccccc3)nn2)cc1O | 11.6 | 28 |  | 
Nc1nc(-c2ccc(OCc3cn(Cc4ccccc4)nn3)cc2O)cc(-c2cccc3ccccc23)n1 |  |  | 35 | CC50 at 48 h [1]: 71.3 µM; inhibition [9]: 11%; inhibition [10]: 9%; inhibition [11]: 0%; inhibition [12]: 25%; inhibition [13]: 7%
